Compound activity: PubChem BioAssay, Broad Institute
Hits are enriched below; roughly 2.2% of the tested compounds scored in any of these assays.
FN deposit inh: fibronectin deposition inhibition | inhibition, % at 12.6 µM | hit rate 0.086% among 350,000 | AH1F fibroblasts, Alexa488-fibronectin deposition fluorescence, overnight;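 active = mean inhibition across replicates of 30% or more, regardless of how many single replicates reach that level; inconclusive = mean under 30% yet at least half of replicates reach 30%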
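Measured by – fluorescence 485/525 nm · System – AH1F fibroblast monolayer, labelled fibronectin deposition · Amount – 10000 cells per well · Buffer or medium – serum-reduced DMEM (2% serum) · Doses – single dose, pinned · Also added – fluorescent fibronectin at 24 nM final · Schedule – 1 h cell attachment, overnight exposure to compound and label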
PGC1a acetyl inh: lowers PGC1a acetylation signal in U2OS cells; inhibition, % at 15.6 µM; AID 651687; AlphaScreen anti-acetyl-lysine; with virally co-expressed GCN5 acetyltransferase; hit rate 0.17% among 350,000;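 active = every replicate shows inhibition of at least 40%; inconclusive = mean inhibition at least 40% but some replicate below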
ERAP1 HTS inh: blocks human ERAP1 aminopeptidase activity; AID 652197; recombinant ERAP1, Leu-AMC fluorescence, 60 min; Q9NZ08; inhibition, % at 10.7 µM; hit rate 0.15% among 340,000;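 active = mean replicate inhibition of at least 30%, or all replicates individually reaching that 30% level; inactive = mean below 30% and not every replicate reaching it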
FGF22 binding: binders of recombinant human FGF22 by thermal shift. Q9HCT0. SYPRO orange fluorescence; percent of sucrose octasulfate shift, DMSO zero. activity (Tm shift, normalised), % at 9.99 µM. hit rate 1.5% among 340,000;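 active = mean Tm shift, scaled 0 neutral to 100 positive control, at about 1.3% or above, every replicate too, limit read from the data; inconclusive = no clear call, values can overlap the other calls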
SIRT5 block: inhibitors of human sirtuin-5 desuccinylase; Q9NXA8; Purified SirT5, succinyl-peptide AMC, trypsin-coupled fluorescence; inhibition, % at 15 µM; hit rate 1.1% among 330,000; in the data active = inhibition above about 15%; inconclusive = no clear call, values can overlap the other calls
Hits are given with their value; – = inactive; ? = inconclusive; · = no result shown.

SMILES	FN deposit inh	PGC1a acetyl inh	ERAP1 HTS inh	FGF22 binding	SIRT5 block
O=C(CCSc1ccccc1)N1CCOCC1	·	–	·	·	·
Cc1cc(C)n2cc(CSc3ccc(Br)cc3)nc2n1	–	·	–	43	–
CS(=O)(=O)N1CCC(C(=O)NCc2ccccc2)CC1	–	·	–	44	–
CCN(C(=O)COC(=O)c1ccccc1OCc1ccc(Cl)cc1)C1CCS(=O)(=O)C1 (stereo not given)	–	–	–	43.4	·
CCCNC(=O)Nc1ccc2c(c1)OC[C@H](C)N(S(C)(=O)=O)C[C@@H](C)[C@@H](OC)CN(C)C2=O	–	–	–	–	15
CC1Sc2ccc(S(=O)(=O)NCCc3ccc(S(N)(=O)=O)cc3)cc2NC1=O (stereo not given)	–	–	–	–	–
CN(C)C(=O)c1ccc(-c2ccccc2[C@H]2[C@@H](C#N)N(C(=O)C3CC3)[C@@H]2CO)cc1	–	–	–	·	–
COc1ccccc1OCC(=O)NCC1CCCN(C(=O)c2ccccc2SC)C1 (stereo not given)	–	–	–	–	–
COc1ccc(NC(=O)Nc2ccc3c(c2)CC(=O)N([C@H](C)CO)C[C@@H](C)[C@H](CN(C)C(=O)NC(C)C)O3)cc1	·	–	–	–	–
CN(C)C(=O)c1cccc(-c2ccccc2[C@@H]2[C@@H](C#N)N(C(=O)C3CC3)[C@@H]2CO)c1	–	–	–	–	–
Cc1cccc(C)c1NC(=O)COC(=O)Cc1ccsc1	–	·	–	43.3	–
CNC[C@@H]1Oc2ccc(N(C)C)cc2C(=O)N(C)C[C@@H]1C	–	·	·	·	·
C[C@@H]1CN([C@@H](C)CO)C(=O)c2c(c3ccccc3n2C)-c2ccccc2CO[C@@H]1CN(C)Cc1cccc(O)c1	–	–	–	–	23
O=C(c1ccc(F)cc1)N1CC[C@@H]2[C@@H](CO)Nc3ccc(C#CC4CC4)cc3[C@@H]21	–	·	·	·	·
CCOC(=O)CSc1nc2ccccc2c(=O)n1CC	–	–	·	·	·
C[C@@H]1CN([C@@H](C)CO)C(=O)c2cc(N(C)C)ccc2O[C@@H](C)CCCCO[C@@H]1CN(C)C(=O)Nc1ccccc1	·	–	–	–	16
CCS(=O)(=O)Nc1cccc(C2=NN(C(C)=O)C(c3cccs3)C2)c1 (stereo not given)	–	–	–	43.0	–
CCS(=O)(=O)NCC[C@@H]1CC[C@@H](NC(=O)Cc2ccccn2)[C@H](CO)O1	–	–	–	–	–
Cc1ccc(S(=O)(=O)N[C@H]2CC[C@H](CC(=O)NCc3ccc(Cl)c(Cl)c3)O[C@H]2CO)cc1	·	–	–	–	–
CCCNC(=O)c1c(O)c2cccc3c2n(c1=O)CCC3	–	–	–	–	–
CC(O)/C=C/c1cccc[n+]1C (stereo not given)	·	–	107	–	–
Cc1ccc(Nc2nc(N)c3ccccc3n2)cc1Cl	–	·	–	2.2	–
CS(=O)(=O)Nc1nnc(SCC(=O)Nc2cccc([N+](=O)[O-])c2)s1	–	·	–	43	–
C/C(=N\NC(=O)c1ccc(CSc2nncn2C)cc1)c1ccc(Cl)cc1	–	·	–	–	–
C[C@@H]1CN([C@@H](C)CO)C(=O)c2cc(NS(=O)(=O)c3ccc(F)cc3)ccc2O[C@@H](C)CCCCO[C@H]1CN(C)C(=O)CCC(F)(F)F	–	–	–	–	–
SMILES	FN deposit inh	PGC1a acetyl inh	ERAP1 HTS inh	FGF22 binding	SIRT5 block
Cc1cc(OC(=O)c2ccc(S(=O)(=O)N3CCCC3)cc2)c([N+](=O)[O-])c(=O)[nH]1	–	·	–	43	–
CC(C)CC(=O)NC(=S)Nc1cccc(NC(=O)c2ccccc2)c1	–	–	–	–	–
C[C@@H]1CN([C@H](C)CO)C(=O)c2cc(NC(=O)NC3CCCCC3)ccc2O[C@@H](C)CCCCO[C@@H]1CN(C)S(=O)(=O)c1ccccc1	–	–	–	–	–
COc1cccc(C2c3c(C)nn(-c4ccc([N+](=O)[O-])cc4)c3N=C3C(=O)Nc4ccccc4N32)c1 (stereo not given)	–	–	–	43	–
COC(=O)[C@H](Cc1c[nH]c2ccccc12)NCc1cccc(B(O)O)c1	–	–	·	–	26
Cc1cc(C(=O)N/N=C2\CC(=O)CC(C)(C)C2)c2ccccc2n1	–	·	–	43	–
Cc1ccc(NC(=O)c2ccc3c(c2)CCN3S(C)(=O)=O)cc1	–	·	–	–	20.2
O=C(O)CN1C(=O)C=CC1=O	–	·	–	–	–
CC(=O)c1ccc(NC(=O)CSc2nc(C)cc(C)c2C(N)=O)cc1	·	–	–	43	–
